Assay outcomes deposited in PubChem by The Scripps Research Institute Molecular Screening Center.
An excerpt weighted towards active compounds, which were near 2% of everything screened.
HSP90 inh = inhibitors of HSP90 luciferase refolding in rabbit reticulocyte lysate. luciferase refolding luminescence, 3 h. inhibition, % at 5.6 µM. 0.91% of 290,000 active;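 active = inhibition above the screen-wide mean plus 3 SD, computed separately per campaign, cut at about 16% in these data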;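 note: inhibitors lower the luminescence because luciferase stays unfolded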
STAT1 inh = inhibitors of IFN-gamma induced STAT1 signaling; NIH 3T3 STAT1-luciferase reporter, luminescence; inhibition, % at 5.5 µM; 0.35% of 200,000 active;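 active = inhibition above a set limit, the mean inhibition across all tested compounds plus 3 SD, cut at about 34% in these data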
STAT3 act-1 = activators of IL-6 induced STAT3 signaling; U3A cells, IL-6 STAT3-luciferase reporter, luminescence; 100% = signal with IL-6 EC80 alone; activation (% of control), % at 5.6 µM; 0.91% of 190,000 active; AID 871;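 active = activation above the screen-wide mean of compound activation plus 3 SD, cut at about 130% in these data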
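Material: STAT3-luciferase reporter U3A cells. Controls: IL-6-treated wells, 100% activation. Read-out: % activation versus median of IL-6-stimulated wells. Probe or stimulus: IL-6 stimulus at 33 ng/mL final. Timing: compound 1 h, then IL-6 6 h at 37 °C. Signal: reporter luminescence signal.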
STAT3 blocker = STAT3 signaling inhibition | 0.89% of 190,000 active | U3A cells, IL-6 STAT3-luciferase reporter, luminescence; host cell line lacks STAT1 | inhibition, % at 5.5 µM;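 active = inhibition above the mean inhibition across all screened compounds plus 3 SD, cut at about 44% in these data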
STAT3 act-2 = STAT3 activation, confirmation assay. potentiation (% of control), % at 5.7 µM. U3A STAT3-luciferase reporter, IL-6 potentiation, luminescence; U3A cells lack STAT1; 100 means same as IL-6 alone. 64% of 1,200 active. AID 1267. shares compounds with STAT3 act-1;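 active = percent activation of the STAT3 luciferase reporter above a set limit taken from the earlier primary screen, cut at about 130% in these data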
NFkB act STAT3ct = activates NF-kappaB, counter-screen to STAT3 activators; shares compounds with STAT3 act-1; AID 1309; 11% of 1,200 active; human cells, NF-kappaB reporter activation; activation (% of control), % at 5.7 µM; in the data active = activation above about 120%;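 note: reporter induced by TNF-alpha stimulation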
STAT1 act = activates STAT1, counter-screen to STAT3 activators; shares compounds with STAT3 act-1; NIH 3T3 STAT1-luciferase reporter, IFN-gamma, luminescence; 13% of 1,200 active; activation (% of control), % at 5.7 µM;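 active = activation above the solvent-only control well mean plus 3 SD, set per screening run, cut at about 120% in these data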
A number is an active result; n = inactive; x = not tested or not shown.

SMILES	HSP90 inh	STAT1 inh	STAT3 act-1	STAT3 blocker	STAT3 act-2	NFkB act STAT3ct	STAT1 act
COCCn1nnnc1C(c1cc2cc(C)ccc2[nH]c1=O)N1CCc2ccccc21 (configuration not stated)	n	n	150	n	n	n	n
CN1C(=O)CSC1=Nc1cccc(Cl)c1	n	x	x	x	x	x	x
CCc1nn(C)c2c(=O)c(=O)c2n(C)[nH]1	n	x	x	x	x	x	x
Cc1ccc(-c2nnn(CC(=O)N(c3ccccc3F)C(C(=O)NCC3CCCO3)c3c[nH]c4ccccc34)n2)cc1 (configuration not stated)	n	n	145	n	n	n	n
Cc1occc1-c1nnc(SCC(=O)c2c[nH]c3ccccc23)n1C	n	n	145	n	n	n	n
CCn1ccnc1CN1CCN(CC(C)C)C(CCO)C1 (configuration not stated)	n	n	n	n	x	x	x
COc1cccc(/C=N\NC(=O)c2ccc(Cn3cc(Br)c([N+](=O)[O-])n3)o2)c1O	n	n	n	n	x	x	x
COc1cccc(NC(=O)c2cccc(N3C(=O)C4CCC(C)CC4C3=O)c2)c1 (configuration not stated)	n	x	x	x	x	x	x
O=C1C(C=NCc2cccnc2)=C(O)c2ccccc21	n	n	n	n	x	x	x
COc1ccc(OC)c(Nc2nc3nonc3nc2N2CCCCC2)c1	n	n	163.2	n	n	n	n
CCCN1CCN(S(=O)(=O)c2ccc(OC)c(Br)c2)CC1	n	n	n	n	x	x	x
C=CCn1c(SCC)nc2sc3c(c2c1=O)CCc1ccccc1-3	n	n	137	n	n	n	n
c1ccc(-c2nnc(CN3CCCc4ccccc43)o2)cc1	n	n	145	n	n	n	n
COc1ccc(NC(=O)C2CCN(S(=O)(=O)c3ccc(Br)s3)CC2)cc1OC	n	n	n	n	x	x	x
COC(=O)c1ccc(S(=O)(=O)NCc2ccccn2)n1C	n	x	x	x	x	x	x
O=C(Cc1c[nH]c2ccccc12)NCc1ccc2c(c1)OCO2	n	n	138	n	137	n	n
COc1cccc(Nc2nnc(SCC(=O)N3CCOCC3)s2)c1	n	n	n	n	x	x	x
Cc1ccc(CC(=O)O/N=C(\N)c2ccccn2)cc1	n	x	x	x	x	x	x
CN1C2CCC1CC(NC(=O)c1cc(Cl)cc3[nH]cnc13)C2 (configuration not stated)	n	x	x	x	x	x	x
C=CCSc1nc(C)cc(C(=O)OCC)c1C#N	n	x	x	x	x	x	x
CCOc1ccccc1-c1nnc(SCC(=O)NC2CC3CCC2C3)n1CC (configuration not stated)	n	n	160	n	169	127	162
O=C(Nc1nc2ccccc2[nH]1)c1ccccc1[N+](=O)[O-]	n	n	n	n	x	x	x
Oc1ccccc1/C=N/n1c2ccccc2c2ccccc21	n	n	147	n	137	n	n
COc1ccc(C2=Nn3c(nnc3-c3ccccc3OC)SC2)cc1OC	n	n	150	n	n	128	n
Cc1ccc(S(=O)(=O)NC(=O)CSc2nc3ccccc3s2)cc1	n	n	141	n	n	n	n
SMILES	HSP90 inh	STAT1 inh	STAT3 act-1	STAT3 blocker	STAT3 act-2	NFkB act STAT3ct	STAT1 act
COC(=O)c1cccc(C(=O)Nc2ccc(C)cc2Br)n1	n	n	141	n	n	n	n
CCOC(=O)c1cc2c(C)nn(-c3ccccc3)c2s1	n	n	148	n	n	n	n
O=C(Cc1cccs1)Nc1ccccn1	n	n	157.0	n	137.0	n	n
CCOC(=O)C1C(=O)OC(C)(C)C1C(CC)C(=O)c1c(C)cc(C)cc1C (configuration not stated)	n	x	x	x	x	x	x
CC1=NC(=O)C(N=Nc2cccc(O)c2)N1c1ccccc1 (configuration not stated)	n	n	185	n	187	n	n
Cc1cccc2cc3c(NC(=O)c4ccccn4)nn(C)c3nc12	n	n	156	n	140	n	n
CC(=O)N1N=C(c2ccccc2O)OC1(C)CC(=O)Nc1ccccc1 (configuration not stated)	n	n	139	n	140	n	n
COc1ccc(NC(=O)CCCn2nc(C)c3c(C)n(-c4ccccc4)nc3c2=O)cc1OC	n	x	x	x	x	x	x
CC(=O)Nc1ccc(S(=O)(=O)N2CC3(C)CC2CC(C)(C)C3)cc1 (configuration not stated)	n	n	137.4	n	n	n	n
CN1CCN(c2ccc(NC(=S)NC(=O)/C=C/c3ccco3)cc2)CC1	n	x	x	x	x	x	x
COc1ccc(CNc2ncnc3c2[nH]c2ccccc23)cc1	n	x	x	x	x	x	x
Cc1ccc(NC(=O)C2CCN(S(=O)(=O)c3ccc(N4CCCC4=O)cc3)CC2)cc1Cl	n	x	x	x	x	x	x
O=C(Nc1ccc(Cl)cn1)c1ccc2ccccc2n1	n	n	178	n	192	130	137
Cc1ccc(CC(=O)Nc2ccc(Cl)cn2)cc1	n	x	x	x	x	x	x
Cc1ccc(C2=Nc3ccccc3NC(C)(c3ccc(C)o3)C2)o1 (configuration not stated)	n	n	138.0	n	n	n	n
Oc1cccc(C2c3[nH]c4ccccc4c3CCN2Cc2ccc3c(c2)CCO3)c1 (configuration not stated)	n	n	141	n	142	n	n
N/C(=N\OC(=O)c1cc(Br)ccc1Cl)c1cccnc1	n	n	137.8	n	n	n	n
COc1ccc(CN2CCN(S(=O)(=O)c3ccc(C)cc3)CC2)cc1Br	n	n	144	n	137	n	n
Cc1csc(-c2coc3cc(O)cc(C)c3c2=O)n1	n	n	148	n	160	n	131
CCS(=O)(=O)Nc1ccc(C2=NN(S(C)(=O)=O)C(c3cccs3)C2)cc1 (configuration not stated)	n	n	136.7	n	n	n	n
CCC(=O)Nc1nc(C)c(-c2csc(Nc3ccc(S(=O)(=O)Nc4cc(C)on4)cc3)n2)s1	n	n	n	n	x	x	x
CN1c2ccsc2C(O)=C(C(=S)Nc2ccc(F)c(Cl)c2)S1(=O)=O	n	n	142	n	n	n	n
COc1ccc(-c2noc(C3CCCN(C(=O)c4ccccc4)C3)n2)cc1 (configuration not stated)	n	x	x	x	x	x	x
O=C(CN1CCN(c2cccc(C(F)(F)F)c2)CC1)NCc1ccccc1	n	x	x	x	x	x	x
CN(C)S(=O)(=O)c1ccc(C(=O)Oc2cc(=O)[nH]c3ccccc23)cc1	n	n	154	n	n	n	n
Cc1cc(NC(=O)CCC(=O)N(CC(=O)NC2CCCC2)c2ccc(C(C)C)cc2)no1	n	x	x	x	x	x	x
CCCC(C)NC(=O)Cc1ccccc1[N+](=O)[O-] (configuration not stated)	n	n	n	n	x	x	x
O=C(Nc1ccc2ncccc2c1)c1cccc(Br)c1	n	x	x	x	x	x	x
COCC(=O)N1CCC(Oc2ccc(C(=O)NCc3cc(C)n(C)n3)cc2)CC1	n	x	x	x	x	x	x
CCCN1CCN(C(=O)c2cc(COc3ccc4ncccc4c3)on2)CC1	n	n	n	n	x	x	x
